# Only some compounds are listed: those with a hit (about 0.72% of all), similar ones and a draw of the others.
# bIAP inhibitor – intestinal alkaline phosphatase (bovine) inhibition. 190,000 tested, under 10 active. inhibition, % at 20 µM. purified bovine IAP, CDP-star luminescence, 30 min. AID 1019;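 active means over 50% inhibition of intestinal alkaline phosphatase at 20 µM in the single-dose screen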
#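 Incubation: 30 min reaction at room temperature / Material: purified bovine intestinal alkaline phosphatase (IAP) enzyme / Input: enzyme at 1/65,000,000 dilution / Dosing: 20 µM single dose / Signal: CDP-star luminescence signal / Reagent: CDP-star chemiluminescent phosphatase substrate, 30 µM final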
# hIAP activ – increases human intestinal alkaline phosphatase activity; 0.16% of 330,000 active; purified human IAP, CDP-Star luminescence, 30 min; active compounds read high; 1 = vehicle-only enzyme, 0 = enzyme-free background; activation factor at 10 µM;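 active means activation factor of the enzyme at least 2-fold when tested at 20 µM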
# Target sequence (P09923 whole entry, looked up): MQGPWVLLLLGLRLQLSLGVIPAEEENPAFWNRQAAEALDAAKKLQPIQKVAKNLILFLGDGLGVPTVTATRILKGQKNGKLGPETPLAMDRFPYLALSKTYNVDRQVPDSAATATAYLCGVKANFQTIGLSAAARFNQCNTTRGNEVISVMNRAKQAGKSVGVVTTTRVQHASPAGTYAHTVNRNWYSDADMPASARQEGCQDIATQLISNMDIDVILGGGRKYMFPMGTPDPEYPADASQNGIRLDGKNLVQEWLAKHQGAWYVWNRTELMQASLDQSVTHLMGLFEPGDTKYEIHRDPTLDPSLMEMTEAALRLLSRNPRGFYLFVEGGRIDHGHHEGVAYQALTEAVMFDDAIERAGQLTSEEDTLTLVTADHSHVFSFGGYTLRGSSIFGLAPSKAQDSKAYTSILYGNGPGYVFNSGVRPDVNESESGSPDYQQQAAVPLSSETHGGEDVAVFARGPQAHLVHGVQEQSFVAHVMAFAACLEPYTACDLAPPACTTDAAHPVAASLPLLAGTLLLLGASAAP
# mIAP activ – mouse IAP activation; muIAP, CDP-Star luminescence, 30 min; active compounds read high; 1 = vehicle-only enzyme signal, 0 = enzyme-free wells; activation factor at 10 µM; 0.24% of 330,000 active;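 active means activation factor of at least 2 at 20 µM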
#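 System: Mouse IAP enzyme | Also added: CDP-Star substrate | Dosing: Compounds dispensed in DMSO | Schedule: 30 min enzyme-substrate-compound incubation at room temperature | Technique: Chemiluminescence readout | Control set: DMSO-only wells and no-enzyme negative control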
# bIAP act – increases bovine intestinal alkaline phosphatase activity. activation factor at 20 µM. purified bovine IAP, CDP-star luminescence, 30 min; active compounds read high; fold of DMSO-control signal, blank-subtracted. 0.17% of 200,000 active. AID 1016;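 active means activation factor of 2 or more at 20 µM, a signal rise over negative controls twice the positive control's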
# hIAP inh – blocks human intestinal alkaline phosphatase; purified IAP, CDP-Star luminescence, 30 min; inhibition, % at 10 µM; 0.12% of 330,000 active; AID 2544;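 active means inhibition reaching a set limit with compound at 10 µM in the primary screen, cut at about 35% in these data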;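 further: plate controls were DMSO wells with enzyme for no effect and no-enzyme buffer wells for full effect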
# mIAP inh – blocks mouse intestinal alkaline phosphatase. purified mouse IAP, CDP-Star luminescence, 30 min. inhibition, % at 10 µM. 0.2% of 330,000 active;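 active means inhibition of at least 40% at 10 µM in the primary screen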;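 further: plate controls were DMSO with enzyme for no effect and no enzyme wells for full effect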
# hIAP act confirm – human IAP activation confirmation | shares compounds with hIAP activ | purified IAP, CDP-Star luminescence, 30 min; active compounds read low | activation (%Activity, negative = activation), % at 8.3 µM | 10% of 880 active;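 active means at least twofold enzyme activation in any of six single-dose repeats, which the averaged readout prints as negative percent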
# mIAP inh confirm – mouse IAP inhibition confirmation. 4.7% of 11,000 active. AID 434971. inhibition, % at 10 µM. purified mouse IAP, CDP-Star luminescence, 30 min. shares compounds with mIAP inh;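 active means inhibition of at least 40% at 10 µM in either of the two replicates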;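 further: plate controls were DMSO wells with enzyme for no effect and buffer wells lacking enzyme for full effect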
# * marks the source's active call; other numbers are inactive results; i = inactive; · = no result given.
SMILES,bIAP inhibitor,hIAP activ,mIAP activ,bIAP act,hIAP inh,mIAP inh,mIAP inh confirm,others
CC1(C(=O)NNC(=O)c2ccc(=O)oc2)CC1Br (centres undefined),·,1,0.23,·,-2,77*,71*,
CC(C)Cc1ccc(CN2CCC(n3nccc3NC(=O)C3CCCC3)CC2)cc1,·,3.3*,2.4*,·,-232,-143,-98,hIAP act confirm=5
C[C@H](CO)N1C[C@H](C)[C@@H](CN(C)C(=O)Nc2ccccc2)Oc2ccc(NC(=O)Nc3ccc(C(F)(F)F)cc3)cc2C1=O,·,0.9,1.9,·,10,-90,·,
CSCCC(NC(=O)c1ccccc1Cl)C(=O)N1CCN(c2ccccn2)CC1 (centres undefined),·,1.3,0.92,·,-25,8,·,
O=C(/C=C/c1ccc(O)c(O)c1)NC(=O)c1ccccc1O,·,0.43,0.52,·,57*,48*,59*,hIAP act confirm=-8
O=C(Nc1cccc(F)c1)NC1CC2CCCC(C1)N2C1CC1 (centres undefined),-2,0.94,1.4,1,6,-38,·,
C(=N\Nc1nc(-c2cccnc2)nc2ccccc12)/c1ccccc1,·,1,0.99,·,-2,1,·,
CC(C)c1ccc(NC(=O)C2CC(=O)Nc3nc4ccccc4n32)cc1 (centres undefined),·,2.4*,2.9*,·,-137,-189,-138,hIAP act confirm=-43
Oc1ccc(/C=N/Nc2cc(N3CCOCC3)nc(N3CCOCC3)n2)cc1O,4,1.1,0.58,1,-11,42*,63*,
Cc1cc(F)ccc1NC(=O)c1cc(S(=O)(=O)N2CCCC2)cn1C,·,0.88,1,·,12,-3,·,
CCC(NC(=S)NC1CCCCC1)c1ccc(C(C)C)cc1 (centres undefined),·,4.1*,5.7*,·,-311,-467,·,hIAP act confirm=-24*
O=C(N/N=C/c1ccc(O)cc1O)C(=O)N/N=C/c1ccc(O)cc1O,·,2.3*,0.47,·,-128,54*,67*,hIAP act confirm=19
CC(C)Cn1c(N)c(C(=O)COC(=O)c2ccncc2)c(=O)n(C)c1=O,-8,1.3,1.1,1.1,-27,-12,·,
COc1ccc(NC(=O)Nc2ccc(F)c(Cl)c2)cc1,3,0.91,1.9,1,9,-89,·,
C#CCOCCOCCOCCNc1nc(N2CCN(C(=O)CCCCCCCCCCNC(=O)[C@H](CO)n3cc(CCCSC)nn3)CC2)nc(N2CCN(C(=O)CCCCCCCCCCNC(=O)[C@H](CCCCN)n3cc(CCO)nn3)CC2)n1,·,0.96,1.4,·,4,-36,·,
Cc1cc(C)cc(NC(=O)NCC2CCN(Cc3cc(C)ccc3C)CC2)c1,·,1.6,3.6*,·,-61,-256,-132,
CCn1ncc(CN2CCC(C(=O)Nc3cccc(-c4cccc(F)c4)c3)CC2)c1C,·,4*,3.5*,·,-303,-247,-183,hIAP act confirm=-4
COc1cc(NC(=O)NCC2CCN(Cc3ccccc3C)CC2)cc(OC)c1OC,·,2.4*,3.5*,·,-141,-253,-190,hIAP act confirm=30
Cc1ccc(C)c(N2CCN(C(c3ccncc3)c3nnnn3Cc3ccccc3)CC2)c1 (centres undefined),-1,1.2,1.1,1,-16,-9,·,
Cc1cc(C)cc(NC2=NC3(CCCCC3)N=C(N)N2)c1,-269,0.99,3*,3.7*,1,-199,-222,
C#CCOC(=O)C[N+](C)(C)CC=C,·,0.98,0.98,·,2,2,·,
Nc1c(/C=C2/C=CC(=O)C(O)=C2)c(=O)nc2sc(CC(=O)N3CCCC3)nn12,·,0.52,0.42,·,48*,58*,78*,hIAP act confirm=17
CCOC(=O)Cc1nnc2c(Nc3ccc(Cl)cc3)nc3nonc3n12,5,0.82,0.75,0.9,18,25,37*,
CCN1/C(=C/c2ccc3ccccc3[n+]2CC)C=Cc2ccccc21,·,0.64,0.74,0.3,36*,26,·,hIAP act confirm=-49
O=C1NC(=O)/C(=C\c2ccc(O)cc2O)S1,48,0.15,0.29,0.5,84*,71*,85*,hIAP act confirm=3
SMILES,bIAP inhibitor,hIAP activ,mIAP activ,bIAP act,hIAP inh,mIAP inh,mIAP inh confirm,others
COc1ccc(OCCNC(=O)Nc2cc(F)c(F)cc2Cl)cc1,-5,1.1,1.9,1.1,-11,-86,·,
O=c1oc2ccccc2c2oc3cc(O)c(O)cc3c12,·,0.3,0.42,·,70*,58*,67*,hIAP act confirm=24
Cc1cc(C)nc(NS(=O)(=O)c2ccc(NC(=O)C3CC3)cc2)n1,·,1.1,1,·,-6,-4,·,
O=C(CN1CCCC1)Nc1ccc(F)cc1,6,0.99,0.92,0.9,1,8,·,
CCC1CCC(C(=O)NNC(=O)c2cc(-c3ccco3)[nH]n2)CC1 (centres undefined),-25,2*,0.45,1.2,-105,55*,60*,hIAP act confirm=0
Cc1ccc(C)c(N(CC(N)=O)S(C)(=O)=O)c1,19,0.98,1,0.8,2,-4,·,
CCCCCCn1c(N)c(C#N)c2ccc([N+](=O)[O-])cc2c1=O,22,0.84,0.62,0.8,16,38,·,
COc1cc(/C=C/C(O)=C/C(=O)/C=C/c2ccc(O)cc2)ccc1O,·,0.65,0.47,·,35*,53*,48*,hIAP act confirm=11
Cc1cccc(OCC(=O)NNC(=O)CCCCC(=O)NNC(=O)COc2cccc(C)c2)c1,·,3.2*,0.86,·,-224,14,·,hIAP act confirm=-33
COc1ccc(CC(=O)N2CCCC(CNC(=O)c3ccccc3Cl)C2)cc1 (centres undefined),-19,0.92,0.96,1.2,8,4,·,
CCn1nc(C)c(CN2CCC(C(=O)Nc3cccc(-c4cccc(Cl)c4)c3)CC2)c1C,·,8.7*,8.2*,·,i,i,-374,hIAP act confirm=2
CC(C)C(=O)NC(=S)Nc1ccccc1C(=O)Nc1ccccc1,-4,2.6*,0.64,1,-165,36,·,hIAP act confirm=-108*
Cc1cc(C)cc(OCC(=O)NCc2nc(-c3ccccc3)no2)c1,-2,1.2,1.1,1,-18,-6,·,
Cc1cc([N+](=O)[O-])nn1CC(=O)Nc1ccc(F)cc1,0,0.99,1,1,1,-1,·,
O=C(CNC(=S)N(Cc1ccccc1)Cc1cccnc1)NCCN1CCOCC1,-12,0.99,1,1.1,1,-4,·,
CC1CCN(S(=O)(=O)c2ccc3c(c2)CCN3C(=O)C2CCC2)CC1,·,0.82,0.98,·,18,2,·,
COc1ccc(OC)c(NC(=O)c2cc(-c3cc(C)cc(C)c3O)n[nH]2)c1,·,1.6,1,·,-58,-2,·,
CN=c1scc(-c2ccco2)n1/N=C/c1ccc(O)c(O)c1,9,0.65,0.45,0.9,35*,55*,63*,hIAP act confirm=-22
